Measured values from ChEMBL document CHEMBL1140690, “5-((4-Aminopiperidin-1-yl)methyl)pyrrolotriazine dual inhibitors of EGFR and HER2 protein tyrosine kinases” (Bioorg Med Chem Lett, 2007).
pIC50: −log10 of the molar value. Activity calls are given as the source filed them. The calls are words filed in the database; no cut-off is given here.

What was measured:
[1] = system: HT-29; test: Antiproliferative activity against human HT29 cells; format: functional, cell-based
Procedure, shortened: (§1)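 HT29 (colon carcinoma) and A2780 (ovarian carcinoma) lines, stated not to rely on EGFR or HER2 signalling, serve as counter-screen lines; proliferation IC50 reported.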

[2] = system: NCI-N87; test: Antitumor activity against human N87 cells xenografted in athymic mouse at 180 mg/kg, po QD after 21 days; settings: 504 h; for minimal effective dose at 180 mg/kg: read-out: MED
[3] = Antitumor activity against human GEO cells xenografted in athymic mouse at 135 mg/kg, sc BID after 14 days; format: functional; settings: 336 h, route subcutaneous
[4] = system: NCI-N87; test: Antiproliferative activity against human N87 cells
[5] = system: A2780; test: Antiproliferative activity against human A2780 cells; format: functional, cell-based; procedure, shortened: as §1
[6] = target: Receptor tyrosine-protein kinase erbB-2 (Homo sapiens, UniProt P04626); test: Inhibition of human recombinant HER2 expressed in insect Sf9 cells
[7] = target: Epidermal growth factor receptor (Homo sapiens, UniProt P00533); test: Inhibition of human recombinant EGFR expressed in insect Sf9 cells
[8] = target: Tyrosine-protein kinase Lck (Homo sapiens, UniProt P06239); test: Inhibition of LCK
[9] = target: MAP kinase p38 (Homo sapiens, UniProt O15264+Q15759+Q16539+P53778); test: Inhibition of p38; format: protein assay
Procedure, shortened: (§2)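 Selectivity-panel kinase assays against each named kinase. IC50 reported as the mean of at least three determinations.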

[10] = Drug level in BALB/c mouse plasma at 50 mg/kg, po after 4 hrs; format: ADME, organism-based; design: dose 50 mg/kg, route oral
Procedure, shortened: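 Single oral 50 mg/kg dose in Tween 80/PEG400/water (10/40/50, v/v/v) to three male Balb/C mice; plasma concentration at 4 h averaged, AUC0–4h also derived.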

[11] = AUC (0 to 4 hrs) in BALB/c mouse at 50 mg/kg, po after 4 hrs; format: ADME, organism-based; design: time < 4 hr, dose 50 mg/kg, route oral; settings: plasma
[12] = target: Vascular endothelial growth factor receptor 2 (Homo sapiens, UniProt P35968); test: Inhibition of VEGFR2; procedure, shortened: as §2
[13] = target: Hepatocyte growth factor receptor (Homo sapiens, UniProt P08581); test: Inhibition of Met; procedure, shortened: as §2
[14] = Antitumor activity against human GEO cells xenografted in athymic mouse at 240 mg/kg, […] after 10 days; format: functional; settings: sc, 240 h
Procedure, shortened: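 Established subcutaneous GEO human colon carcinoma xenografts in athymic mice. Compound given orally once daily for 10 days (QD × 10) in Tween 80–PEG400–water (10/40/50).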

[15] = Antitumor activity against human GEO cells xenografted in athymic mouse at 120 mg/kg, sc QD after 10 days
[16] = system: HT29; test: Antiproliferative activity against human HT29 cells
[17] = target: Protein kinase C (PKC); test: Inhibition of PKC; design: species or system Homo sapiens
Procedure, shortened: (§3)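 Kinase panel IC50s, each reported as the mean of at least three determinations.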

[18] = system: Liver; test: Metabolic stability in mouse liver microsomes at 3 uM after 10 mins in presence of NADPH; format: ADME, Microsome
Procedure, shortened: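 Mouse liver microsomes with NADPH; compound at 3 µM, incubated 10 min; metabolic rate expressed as nmol/min/mg protein.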

[19] = Inhibition of PKA; design: species or system Homo sapiens; procedure, shortened: as §3
[20] = target: CDK2/Cyclin E1 (Homo sapiens, UniProt P24941); test: Inhibition of CDK2; procedure, shortened: as §2
[21] = system: GEO; test: Antitumor activity against human GEO cells xenografted in athymic mouse at 180 mg/kg, sc QD after 10 days; format: functional, organism-based; design: dose 180 mg/kg
[22] = system: NCI-N87; test: Antitumor activity against human N87 cells xenografted in athymic mouse at 240 mg/kg, sc QD after 21 days; format: functional; settings: 504 h

Chain of Epidermal growth factor receptor (P00533 whole entry): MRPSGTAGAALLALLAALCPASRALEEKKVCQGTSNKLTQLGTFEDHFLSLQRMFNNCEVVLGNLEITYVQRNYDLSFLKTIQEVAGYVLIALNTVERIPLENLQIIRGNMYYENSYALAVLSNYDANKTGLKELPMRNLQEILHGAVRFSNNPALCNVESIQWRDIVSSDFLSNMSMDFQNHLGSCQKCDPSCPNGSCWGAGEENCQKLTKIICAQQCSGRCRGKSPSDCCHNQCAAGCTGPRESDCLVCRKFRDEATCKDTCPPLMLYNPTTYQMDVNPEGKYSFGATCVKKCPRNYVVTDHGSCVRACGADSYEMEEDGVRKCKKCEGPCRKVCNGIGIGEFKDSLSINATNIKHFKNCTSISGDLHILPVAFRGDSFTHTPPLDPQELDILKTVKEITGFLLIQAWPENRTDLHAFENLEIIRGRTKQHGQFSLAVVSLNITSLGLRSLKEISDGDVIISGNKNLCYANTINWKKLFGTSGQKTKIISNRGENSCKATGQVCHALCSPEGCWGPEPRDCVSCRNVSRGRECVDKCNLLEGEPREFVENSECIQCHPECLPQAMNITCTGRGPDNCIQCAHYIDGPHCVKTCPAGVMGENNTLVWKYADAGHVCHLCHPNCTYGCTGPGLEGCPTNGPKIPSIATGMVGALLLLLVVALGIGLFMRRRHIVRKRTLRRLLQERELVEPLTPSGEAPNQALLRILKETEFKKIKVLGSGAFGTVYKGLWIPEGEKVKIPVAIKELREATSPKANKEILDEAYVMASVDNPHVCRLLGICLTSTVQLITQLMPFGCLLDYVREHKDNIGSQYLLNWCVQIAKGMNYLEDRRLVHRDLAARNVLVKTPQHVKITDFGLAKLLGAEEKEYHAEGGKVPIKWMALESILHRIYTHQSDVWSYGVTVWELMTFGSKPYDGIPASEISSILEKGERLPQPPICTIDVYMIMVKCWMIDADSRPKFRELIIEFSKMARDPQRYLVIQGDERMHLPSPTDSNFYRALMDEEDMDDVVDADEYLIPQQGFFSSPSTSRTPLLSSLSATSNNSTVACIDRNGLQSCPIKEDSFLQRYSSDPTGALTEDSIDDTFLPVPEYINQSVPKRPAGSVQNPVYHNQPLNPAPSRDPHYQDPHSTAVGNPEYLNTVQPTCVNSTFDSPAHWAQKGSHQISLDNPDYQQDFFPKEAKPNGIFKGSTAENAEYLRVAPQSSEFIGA
Chain of Receptor tyrosine-protein kinase erbB-2 (P04626 whole entry): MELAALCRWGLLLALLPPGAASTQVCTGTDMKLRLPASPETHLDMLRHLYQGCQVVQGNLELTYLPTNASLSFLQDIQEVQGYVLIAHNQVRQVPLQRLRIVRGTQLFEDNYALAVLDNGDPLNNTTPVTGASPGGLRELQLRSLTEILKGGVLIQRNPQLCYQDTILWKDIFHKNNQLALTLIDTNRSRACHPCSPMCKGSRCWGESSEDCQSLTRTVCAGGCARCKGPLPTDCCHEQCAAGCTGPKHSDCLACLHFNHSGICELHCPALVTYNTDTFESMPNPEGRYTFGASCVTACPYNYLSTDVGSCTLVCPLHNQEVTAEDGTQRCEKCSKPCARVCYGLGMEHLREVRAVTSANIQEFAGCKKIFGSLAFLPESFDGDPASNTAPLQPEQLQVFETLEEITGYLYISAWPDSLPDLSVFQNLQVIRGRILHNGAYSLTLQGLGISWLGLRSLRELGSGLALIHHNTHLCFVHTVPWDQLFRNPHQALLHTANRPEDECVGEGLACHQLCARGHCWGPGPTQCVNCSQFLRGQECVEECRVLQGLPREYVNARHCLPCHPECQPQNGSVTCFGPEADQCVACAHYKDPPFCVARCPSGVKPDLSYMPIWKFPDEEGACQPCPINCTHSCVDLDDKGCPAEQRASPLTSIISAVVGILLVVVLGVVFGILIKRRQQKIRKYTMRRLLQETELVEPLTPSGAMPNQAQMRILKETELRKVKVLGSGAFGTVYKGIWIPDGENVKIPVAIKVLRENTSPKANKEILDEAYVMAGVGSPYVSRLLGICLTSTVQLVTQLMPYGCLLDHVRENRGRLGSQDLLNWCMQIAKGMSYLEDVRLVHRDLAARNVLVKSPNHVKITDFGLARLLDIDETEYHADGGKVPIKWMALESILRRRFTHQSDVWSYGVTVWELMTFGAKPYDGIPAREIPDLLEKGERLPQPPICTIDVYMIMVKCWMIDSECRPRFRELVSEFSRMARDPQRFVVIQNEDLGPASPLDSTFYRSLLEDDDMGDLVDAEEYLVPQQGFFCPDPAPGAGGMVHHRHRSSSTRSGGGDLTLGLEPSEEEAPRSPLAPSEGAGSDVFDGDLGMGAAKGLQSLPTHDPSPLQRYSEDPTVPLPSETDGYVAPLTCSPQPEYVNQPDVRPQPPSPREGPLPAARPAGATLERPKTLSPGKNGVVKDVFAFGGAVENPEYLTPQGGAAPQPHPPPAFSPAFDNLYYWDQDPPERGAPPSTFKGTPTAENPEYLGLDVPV
Chain of Tyrosine-protein kinase Lck (P06239 whole entry): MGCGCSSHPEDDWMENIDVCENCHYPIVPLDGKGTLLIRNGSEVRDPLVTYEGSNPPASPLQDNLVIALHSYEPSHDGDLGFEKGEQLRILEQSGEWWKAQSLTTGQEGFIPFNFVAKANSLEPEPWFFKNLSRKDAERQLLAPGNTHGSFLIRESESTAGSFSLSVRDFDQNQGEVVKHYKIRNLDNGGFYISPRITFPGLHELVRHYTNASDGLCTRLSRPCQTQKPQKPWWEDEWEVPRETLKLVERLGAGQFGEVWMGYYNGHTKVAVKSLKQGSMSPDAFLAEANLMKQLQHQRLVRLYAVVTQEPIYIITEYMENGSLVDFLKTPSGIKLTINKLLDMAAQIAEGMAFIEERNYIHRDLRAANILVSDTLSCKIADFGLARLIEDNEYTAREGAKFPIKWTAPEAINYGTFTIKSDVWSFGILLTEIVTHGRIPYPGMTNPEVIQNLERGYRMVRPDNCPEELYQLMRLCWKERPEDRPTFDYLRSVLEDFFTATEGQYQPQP
Chain of Hepatocyte growth factor receptor (P08581 whole entry): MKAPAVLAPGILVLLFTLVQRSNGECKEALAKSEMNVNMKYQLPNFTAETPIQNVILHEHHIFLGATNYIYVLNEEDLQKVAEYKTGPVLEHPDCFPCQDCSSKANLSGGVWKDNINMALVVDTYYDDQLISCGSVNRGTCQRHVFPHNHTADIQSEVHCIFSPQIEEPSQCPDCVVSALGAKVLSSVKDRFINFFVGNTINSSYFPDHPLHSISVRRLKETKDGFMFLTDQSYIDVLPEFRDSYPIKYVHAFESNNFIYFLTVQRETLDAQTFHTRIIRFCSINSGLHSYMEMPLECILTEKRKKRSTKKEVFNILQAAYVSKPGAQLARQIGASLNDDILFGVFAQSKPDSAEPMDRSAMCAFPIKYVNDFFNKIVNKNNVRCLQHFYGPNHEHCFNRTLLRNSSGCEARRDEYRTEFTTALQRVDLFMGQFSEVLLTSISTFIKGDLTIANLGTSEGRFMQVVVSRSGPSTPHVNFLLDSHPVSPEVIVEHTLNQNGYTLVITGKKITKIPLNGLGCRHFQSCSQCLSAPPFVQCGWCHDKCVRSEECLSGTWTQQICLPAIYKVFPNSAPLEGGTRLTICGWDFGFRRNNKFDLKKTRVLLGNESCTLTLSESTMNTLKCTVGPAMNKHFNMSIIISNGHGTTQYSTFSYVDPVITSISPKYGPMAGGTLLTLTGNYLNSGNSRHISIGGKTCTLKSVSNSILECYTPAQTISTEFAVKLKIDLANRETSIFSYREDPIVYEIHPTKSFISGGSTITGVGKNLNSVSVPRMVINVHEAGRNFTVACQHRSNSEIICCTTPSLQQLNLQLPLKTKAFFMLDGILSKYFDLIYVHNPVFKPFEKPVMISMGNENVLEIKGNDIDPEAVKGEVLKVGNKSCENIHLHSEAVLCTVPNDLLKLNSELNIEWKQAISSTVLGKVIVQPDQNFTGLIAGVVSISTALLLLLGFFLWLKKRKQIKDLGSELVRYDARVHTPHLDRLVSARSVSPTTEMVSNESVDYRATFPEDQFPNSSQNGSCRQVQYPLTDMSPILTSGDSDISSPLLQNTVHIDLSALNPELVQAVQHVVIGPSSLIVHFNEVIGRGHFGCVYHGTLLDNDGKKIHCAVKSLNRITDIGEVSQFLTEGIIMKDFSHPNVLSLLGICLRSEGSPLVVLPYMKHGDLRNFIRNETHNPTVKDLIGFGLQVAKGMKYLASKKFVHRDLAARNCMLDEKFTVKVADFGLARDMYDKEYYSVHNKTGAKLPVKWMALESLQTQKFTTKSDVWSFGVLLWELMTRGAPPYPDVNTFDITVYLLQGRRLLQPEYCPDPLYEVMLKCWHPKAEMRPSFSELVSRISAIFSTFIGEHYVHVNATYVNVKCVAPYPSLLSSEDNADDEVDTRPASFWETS

Row | Compound | pIC50 [1] | pIC50 [4] | pIC50 [5] | pIC50 [6] | pIC50 [7] | concentration at 4 h [10] [µM] | AUC(0-t) at 4 h [11] [µM·h] | further results
1 | Fc1cccc(Cn2ncc3cc(Nc4ncnn5ccc(CN6CCCNCC6)c45)ccc32)c1 | 5.44 | 6.96 | 5.44 |  |  |  |  | inhibition in vivo at 180 mg/kg [2]: 121%; minimal effective dose at 180 mg/kg [2]: 90 mg/kg; inhibition in vivo at 135 mg/kg ([3]; dose 135 mg/kg): 78%; minimal effective dose ([3]; read-out: MED): 90 mg/kg
2 | O=C(CO)NC1CCN(Cc2ccn3ncnc(Nc4ccc5c(cnn5Cc5cccc(F)c5)c4)c23)CC1 | 5.02 | 6.51 | 5.02 | 6.92 | 6.96 |  |  | 
3 | NC1CCN(Cc2ccn3ncnc(Nc4ccc5c(cnn5Cc5cccc(F)c5)c4)c23)CC1 | 5.37 | 7.46 |  | 7.64 | 7.46 | 2.7 | 14 | pIC50 [8]: 6.15; IC50 [9]: > 50 µM; pIC50 [12]: 6.32; pIC50 [13]: 5.41; inhibition in vivo at 240 mg/kg [14]: 85%; inhibition in vivo at 180 mg/kg [2]: 133%; minimal effective dose at 180 mg/kg [2]: 60 mg/kg; MED [15]: 120 mg/kg; pIC50 [16]: 5.37; IC50 [17]: 2.2 µM; metabolic rate [18]: 0.05 nmol/min/mg; pIC50 [19]: < 4.30; pIC50 [20]: 5.72
4 | COc1cn2ncnc(Nc3ccc4c(cnn4Cc4cccc(F)c4)c3)c2c1CN1CCCNCC1 |  | 5.43 |  | 6.77 | 6.72 |  |  | 
5 | NC1CCN(Cc2ccn3ncnc(Nc4ccc(OCc5cccc(F)c5)c(Cl)c4)c23)CC1 |  | 7.08 |  | 7.49 | 7.42 |  |  | 
6 | CS(=O)(=O)CCNC1CCN(Cc2ccn3ncnc(Nc4ccc5c(cnn5Cc5cccc(F)c5)c4)c23)CC1 |  | 6.15 |  | 6.72 | 6.70 |  |  | 
7 | NC1CCN(Cc2ccn3ncnc(Nc4ccc5c(cnn5Cc5cccnc5)c4)c23)CC1 | < 5.30 | 7.07 | < 5.30 | 7.47 | 6.72 | 4.5 | 22 | metabolic rate [18]: 0.01 nmol/min/mg
8 | NC1CCN(Cc2ccn3ncnc(Nc4ccc5c(cnn5Cc5ccncc5)c4)c23)CC1 | < 5.30 | 6.33 | < 5.30 | 6.72 | 6.28 |  |  | 
9 | CC1(N)CCN(Cc2ccn3ncnc(Nc4ccc5c(cnn5Cc5cccc(F)c5)c4)c23)CC1 | 5.21 | 7.15 |  | 7.37 | 7.30 |  |  | pIC50 [16]: 5.21
10 | Cc1cncc(Cn2ncc3cc(Nc4ncnn5ccc(CN6CCC(N)CC6)c45)ccc32)c1 | < 5.30 | 7.44 | < 5.30 | 7.89 | 7.72 | 1.3 | 9.9 | inhibition in vivo at 180 mg/kg [2]: 89%; minimal effective dose at 180 mg/kg [2]: 120 mg/kg; Activity [21]: inactive; metabolic rate [18]: 0.06 nmol/min/mg
11 | NC1CCN(Cc2ccn3ncnc(Nc4ccc(OCc5cccc[n+]5[O-])c(Cl)c4)c23)CC1 | < 5.30 | 6.96 | < 5.30 | 7.74 | 7.15 | 3.9 | 15 | Activity [21]: inactive; metabolic rate [18]: 0 nmol/min/mg
12 | Fc1cccc(Cn2ncc3cc(Nc4ncnn5ccc(COC[C@@H]6CNCCO6)c45)ccc32)c1 | 5.06 |  |  |  |  |  |  | pIC50 [19]: < 4.30
13 | NCC1CCN(Cc2ccn3ncnc(Nc4ccc5c(cnn5Cc5cccc(F)c5)c4)c23)CC1 | 5.54 | 6.85 | 5.54 | 7.42 | 7.46 |  |  | 
14 | Fc1cccc(Cn2ncc3cc(Nc4ncnn5ccc(CNC6CCNCC6)c45)ccc32)c1 | 5.30 | 5.94 | 5.30 | 7.12 | 6.96 |  |  | 
15 | NC1CCN(Cc2ccn3ncnc(Nc4ccc5c(cnn5Cc5ccccn5)c4)c23)CC1 | < 5.00 | 6.92 | < 5.00 | 7.46 | 7.33 | 1.6 | 3.6 | metabolic rate [18]: 0.01 nmol/min/mg
16 | COc1cn2ncnc(Nc3ccc4c(cnn4Cc4cccc(F)c4)c3)c2c1CN1CCC(N)CC1 |  | 6.37 |  | 7.37 | 7.40 |  |  | 
17 | NC1CCN(Cc2ccn3ncnc(Nc4ccc(OCc5cnccn5)c(Cl)c4)c23)CC1 | 5.46 | 7.14 | 5.46 | 7.59 | 7.49 | 6.3 | 21 | inhibition in vivo at 180 mg/kg [2]: 63%; minimal effective dose at 180 mg/kg [2]: 180 mg/kg; Activity [21]: inactive; metabolic rate [18]: 0.12 nmol/min/mg
18 | CNC1CCN(Cc2ccn3ncnc(Nc4ccc5c(cnn5Cc5cccc(F)c5)c4)c23)CC1 | 5.14 | 7.11 | 5.14 | 7.27 | 7.20 |  |  | 
19 | NC1CCN(Cc2ccn3ncnc(Nc4ccc(OCc5cccnc5)c(Cl)c4)c23)CC1 | 5.57 | 6.64 | 5.57 | 7.44 | 6.82 | 7.5 | 30 | 
20 | CN(C)C1CCN(Cc2ccn3ncnc(Nc4ccc5c(cnn5Cc5cccc(F)c5)c4)c23)CC1 | 5.12 | 6.35 | 5.12 | 6.96 | 7.00 |  |  | 
21 | N[C@H]1CCN(Cc2ccn3ncnc(Nc4ccc5c(cnn5Cc5cccc(F)c5)c4)c23)C1 | 5.19 | 6.09 | 5.19 | 7.28 | 7.30 |  |  | 
22 | CC(=O)NC1CCN(Cc2ccn3ncnc(Nc4ccc5c(cnn5Cc5cccc(F)c5)c4)c23)CC1 | < 5.00 | 6.54 |  | 6.74 | 6.42 |  |  | pIC50 [16]: < 5.00
23 | Cc1cncc(COc2ccc(Nc3ncnn4ccc(CN5CCC(N)CC5)c34)cc2Cl)c1 | 5.46 | 6.74 | 5.46 | 7.22 |  | 1.8 | 7.8 | metabolic rate [18]: 0 nmol/min/mg
24 | OCCNC1CCN(Cc2ccn3ncnc(Nc4ccc5c(cnn5Cc5cccc(F)c5)c4)c23)CC1 | 5.27 | 7.14 | 5.27 | 7.51 |  |  |  | 
25 | Fc1cccc(COc2ccc(Nc3ncnn4ccc(CN5CCCNCC5)c34)cc2Cl)c1 |  | 6.22 |  | 7.39 | 7.32 |  |  | 
26 | NC1CCN(Cc2ccn3ncnc(Nc4ccc(OCc5ccccn5)c(Cl)c4)c23)CC1 | 5.70 | 7.24 | 5.70 | 7.66 | 7.44 | 3.7 | 13 | inhibition in vivo at 240 mg/kg ([22]; dose 240 mg/kg): 110%; minimal effective dose ([22]; read-out: MED): 120 mg/kg; metabolic rate [18]: 0.04 nmol/min/mg
27 | N[C@@H]1CCN(Cc2ccn3ncnc(Nc4ccc5c(cnn5Cc5cccc(F)c5)c4)c23)C1 | 5.41 | 6.08 | 5.41 | 7.15 | 7.22 |  |  | 
